Consider 2 compounds from PMC11152975 (International Journal of Pharmaceutics: X, 2024).

Series [1] addresses T1, bovine serum albumin (BSA) (Bos taurus, UniProt P02769). The series can be described thus: Protein adsorption to micelles: incubation with BSA, DLS and TEM. The series is classed as physicochemical. An outline of the steps:
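Drug-loaded micelles were incubated with 45 mg/mL bovine serum albumin in 0.01 M PBS (pH 7.4) at 37 °C for 8 h, with BSA alone and micelles alone incubated in PBS as controls. Hydrodynamic size and polydispersity were read by DLS (n = 3, mean ± SD). For TEM, samples settled 20 s on carbon-coated grids and were negatively stained with 2% phosphotungstic acid in PBS, pH 7.0.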

Series [2] addresses T1, bovine serum albumin (BSA). The note with it: ref Liu et al., 2005; cited from earlier work.
In series [3] the test system is MCF-7 human breast cancer cells. The series can be described thus: In vitro cytotoxicity, MTT assay. The note with it: read-out: mean IC50. The series is classed as cell-based. An outline of the steps:
(§1)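 Cells kept in phenol red-free DMEM with 10% FBS, L-glutamine and antibiotics at 37 °C, 5% CO2, then seeded in 96-well plates. They were exposed to a range of test compound concentrations (free drug in DMSO or micellar formulations) for 24, 48 or 72 h. Next, 0.5 mg/mL MTT for 2 h, absorbance read at 550 nm. Viability expressed as % of untreated control wells.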

Series [4] has as its system MDA-MB-231 human breast cancer cells. The series can be described thus: In vitro cytotoxicity, MTT assay. The series is classed as cell-based. The note with it: read-out: mean IC50. An outline of the steps: as §1
The conditions of series [5]: low solubility and low permeability; cited from earlier work.

Like-named read-outs stand apart in the source and are kept apart here.

T1 sequence (P02769 25-607): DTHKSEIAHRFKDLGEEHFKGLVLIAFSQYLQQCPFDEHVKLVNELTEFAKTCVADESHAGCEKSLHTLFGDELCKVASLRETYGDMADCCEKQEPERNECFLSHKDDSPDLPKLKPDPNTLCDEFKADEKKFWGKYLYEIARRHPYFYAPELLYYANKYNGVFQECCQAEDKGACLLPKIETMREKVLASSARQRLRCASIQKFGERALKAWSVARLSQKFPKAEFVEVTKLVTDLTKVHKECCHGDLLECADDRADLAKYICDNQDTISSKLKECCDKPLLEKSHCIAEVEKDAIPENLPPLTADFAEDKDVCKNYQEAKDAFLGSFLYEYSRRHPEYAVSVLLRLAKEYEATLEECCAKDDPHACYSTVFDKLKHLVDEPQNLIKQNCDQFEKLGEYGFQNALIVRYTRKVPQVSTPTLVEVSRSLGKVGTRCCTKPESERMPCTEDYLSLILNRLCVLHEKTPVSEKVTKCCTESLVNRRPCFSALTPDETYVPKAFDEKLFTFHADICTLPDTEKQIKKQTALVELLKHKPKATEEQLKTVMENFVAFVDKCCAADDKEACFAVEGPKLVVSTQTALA

With bovine serum albumin [BSA], in series [1] (8-h incubation at 37 °C in 0.01 M PBS pH 7.4, sample alone), the “Size (hydrodynamic)” value is recorded as 8.2 ± 0.1 nm. This compound also returned a Polydispersity in series [1] (8-h incubation at 37 °C in PBS, sample alone) of 0.236 ± 0.019. The hydrodynamic diameter in series [2] is on record as 7.9 ± 0.4 nm.

For `CC(=O)O[C@H]1C(=O)[C@@]2(C)[C@H]([C@H](OC(=O)c3ccccc3)[C@]3(O)C[C@H](OC(=O)[C@H](O)[C@@H](NC(=O)c4ccccc4)c4ccccc4)C(C)=C1C3(C)C)[C@]1(OC(C)=O)CO[C@@H]1C[C@@H]2O` [Free PTX (in DMSO), Paclitaxel], the IC50 in series [3] (MCF7, 24 h) is over 1 µM; in series [3] (MCF7, 48 h), 0.384 µM; in series [3] (MCF7, 72 h) it was 0.297 µM; in series [4] (MDA-MB-231, 24 h), 0.0216 µM; in series [4] (MDA-MB-231, 48 h) it was 0.0108 µM; in series [4] (MDA-MB-231, 72 h) it was 0.0097 µM. Also, the “biopharmaceutical classification system (BCS) class” value in series [5] is reported as “class IV”.
